{"source": "ChEMBL document CHEMBL1687861", "about": "“Comazaphilones A-F, azaphilone derivatives from the marine sediment-derived fungus Penicillium commune QSD-17” (J Nat Prod, 2011)", "key": {"Staphylococcus aureus": {"tested_on": "Staphylococcus aureus", "assay": "Antimicrobial activity against methicillin-resistant Staphylococcus aureus after 18 hrs by broth microdilution method", "assay_type": "functional", "summary_of_the_method": "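Broth microdilution MIC. Inoculum 5 × 10^5 cfu/mL. Concentration range 1024-1 μg/mL. Plates incubated 18 h at 35 °C in ambient air. The MIC was read at the end of incubation.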"}, "Pseudomonas aeruginosa": {"tested_on": "Pseudomonas aeruginosa", "assay": "Antimicrobial activity against Pseudomonas aeruginosa after 18 hrs by broth microdilution method", "assay_type": "functional", "summary_of_the_method": "(§1)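 Broth microdilution MIC; inoculum 5 × 10^5 cfu/mL; compounds tested over 1024-1 μg/mL; plates incubated 18 h at 35 °C in ambient air; MIC taken as the read-out after incubation.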"}, "Pseudomonas fluorescens": {"tested_on": "Pseudomonas fluorescens", "assay": "Antimicrobial activity against Pseudomonas fluorescens after 18 hrs by broth microdilution method", "assay_type": "functional", "summary_of_the_method": "as §1"}, "Bacillus subtilis": {"tested_on": "Bacillus subtilis", "assay": "Antimicrobial activity against Bacillus subtilis after 18 hrs by broth microdilution method", "assay_type": "functional", "summary_of_the_method": "as §1"}, "SW1990": {"tested_on": "SW1990", "assay": "Cytotoxicity against human SW1990 cells", "assay_type": "functional, cell-based"}, "Candida albicans": {"tested_on": "Candida albicans", "assay": "Antimicrobial activity against Candida albicans after 18 hrs by broth microdilution method", "assay_type": "functional", "summary_of_the_method": "as §1"}, "DU-145": {"tested_on": "DU-145", "assay": "Cytotoxicity against human DU145 cells", "assay_type": "functional, cell-based"}, "HepG2": {"tested_on": "HepG2", "assay": "Cytotoxicity against human HepG2 cells", "assay_type": "functional, cell-based"}, "HeLa": {"tested_on": "HeLa", "assay": "Cytotoxicity against human HeLa cells", "assay_type": "functional, cell-based"}, "MCF7": {"tested_on": "MCF7", "assay": "Cytotoxicity against human MCF7 cells", "assay_type": "functional, cell-based"}, "NCI-H460": {"tested_on": "NCI-H460", "assay": "Cytotoxicity against human NCI-H460 cells", "assay_type": "functional, cell-based"}, "SMMC-7721": {"tested_on": "SMMC-7721", "assay": "Cytotoxicity against human SMMC7721 cells", "assay_type": "functional, cell-based"}}, "note": "pIC50: −log10 of the molar value. Activity calls are given as the source filed them. The rule behind the calls is not given here.", "data": [{"compound": "CC1(C)S[C@@H]2[C@H](NC(=O)[C@H](N)c3ccccc3)C(=O)N2[C@H]1C(=O)O", "note": "[AMPICILLIN]", "values": [{"measurement": "MIC", "setting": "Staphylococcus aureus", "value": 8, "unit": "µg/mL"}, {"measurement": "MIC", "setting": "Pseudomonas aeruginosa", "value": 2, "unit": "µg/mL"}, {"measurement": "MIC", "setting": "Pseudomonas fluorescens", "value": 4, "unit": "µg/mL"}, {"measurement": "MIC", "setting": "Bacillus subtilis", "value": 4, "unit": "µg/mL"}]}, {"compound": "O=c1[nH]cc(F)c(=O)[nH]1", "note": "[FLUOROURACIL]", "values": [{"measurement": "pIC50", "setting": "SW1990", "value": 3.92}]}, {"compound": "CCCC1=CC2=C(CO1)C(=O)[C@](C)(OC(=O)c1c(C)cc(O)cc1OC)[C@H](O)C2", "note": "[COMAZAPHILONE A]", "values": [{"measurement": "MIC", "setting": "Staphylococcus aureus", "value": "> 256", "unit": "µg/mL"}, {"measurement": "MIC", "setting": "Pseudomonas aeruginosa", "value": "> 256", "unit": "µg/mL"}, {"measurement": "MIC", "setting": "Pseudomonas fluorescens", "value": "> 256", "unit": "µg/mL"}, {"measurement": "MIC", "setting": "Bacillus subtilis", "value": "> 256", "unit": "µg/mL"}, {"measurement": "MIC", "setting": "Candida albicans", "value": "> 256", "unit": "µg/mL"}, {"measurement": "Activity", "setting": "DU-145", "value": "inactive"}, {"measurement": "Activity", "setting": "HepG2", "value": "inactive"}, {"measurement": "Activity", "setting": "HeLa", "value": "inactive"}, {"measurement": "Activity", "setting": "MCF7", "value": "inactive"}, {"measurement": "Activity", "setting": "NCI-H460", "value": "inactive"}, {"measurement": "Activity", "setting": "SMMC-7721", "value": "inactive"}]}, {"compound": "C/C=C/C1=CC2=C(CO1)C(=O)[C@](C)(OC(=O)c1c(C)cc(O)c(O)c1OC)[C@H](O)C2", "note": "[COMAZAPHILONE C]", "values": [{"measurement": "MIC", "setting": "Staphylococcus aureus", "value": 16, "unit": "µg/mL"}, {"measurement": "MIC", "setting": "Pseudomonas aeruginosa", "value": "> 256", "unit": "µg/mL"}, {"measurement": "MIC", "setting": "Pseudomonas fluorescens", "value": 64, "unit": "µg/mL"}, {"measurement": "MIC", "setting": "Bacillus subtilis", "value": 32, "unit": "µg/mL"}, {"measurement": "MIC", "setting": "Candida albicans", "value": "> 256", "unit": "µg/mL"}, {"measurement": "Activity", "setting": "DU-145", "value": "inactive"}, {"measurement": "Activity", "setting": "HepG2", "value": "inactive"}, {"measurement": "Activity", "setting": "HeLa", "value": "inactive"}, {"measurement": "Activity", "setting": "MCF7", "value": "inactive"}, {"measurement": "Activity", "setting": "NCI-H460", "value": "inactive"}, {"measurement": "Activity", "setting": "SMMC-7721", "value": "inactive"}]}, {"compound": "CCCC1=CC2=C(CO1)C(=O)[C@](C)(O)[C@H](OC(=O)c1c(C)cc(O)c(O)c1OC)C2", "note": "[COMAZAPHILONE F]", "values": [{"measurement": "MIC", "setting": "Staphylococcus aureus", "value": 128, "unit": "µg/mL"}, {"measurement": "MIC", "setting": "Pseudomonas aeruginosa", "value": "> 256", "unit": "µg/mL"}, {"measurement": "MIC", "setting": "Pseudomonas fluorescens", "value": 64, "unit": "µg/mL"}, {"measurement": "MIC", "setting": "Bacillus subtilis", "value": 128, "unit": "µg/mL"}, {"measurement": "MIC", "setting": "Candida albicans", "value": "> 256", "unit": "µg/mL"}, {"measurement": "pIC50", "setting": "SW1990", "value": 4.28}]}, {"compound": "C/C=C/C1=CC2=C(CO1)C(=O)[C@](C)(O)[C@H](OC(=O)c1c(C)cc(O)cc1O)C2", "note": "[COMAZAPHILONE D]", "values": [{"measurement": "MIC", "setting": "Staphylococcus aureus", "value": 32, "unit": "µg/mL"}, {"measurement": "MIC", "setting": "Pseudomonas aeruginosa", "value": "> 256", "unit": "µg/mL"}, {"measurement": "MIC", "setting": "Pseudomonas fluorescens", "value": 16, "unit": "µg/mL"}, {"measurement": "MIC", "setting": "Bacillus subtilis", "value": "> 256", "unit": "µg/mL"}, {"measurement": "MIC", "setting": "Candida albicans", "value": "> 256", "unit": "µg/mL"}, {"measurement": "pIC50", "setting": "SW1990", "value": 4.29}]}, {"compound": "NYSTATIN", "values": [{"measurement": "MIC", "setting": "Candida albicans", "value": 2, "unit": "µM"}]}, {"compound": "C/C=C/C1=CC2=C(CO1)C(=O)[C@](C)(O)[C@H](OC(=O)c1c(C)cc(O)c(O)c1OC)C2", "note": "[COMAZAPHILONE E]", "values": [{"measurement": "MIC", "setting": "Staphylococcus aureus", "value": "> 256", "unit": "µg/mL"}, {"measurement": "MIC", "setting": "Pseudomonas aeruginosa", "value": "> 256", "unit": "µg/mL"}, {"measurement": "MIC", "setting": "Pseudomonas fluorescens", "value": 32, "unit": "µg/mL"}, {"measurement": "MIC", "setting": "Bacillus subtilis", "value": 16, "unit": "µg/mL"}, {"measurement": "MIC", "setting": "Candida albicans", "value": "> 256", "unit": "µg/mL"}, {"measurement": "pIC50", "setting": "SW1990", "value": 4.59}]}, {"compound": "CCCC1=CC2=C(CO1)C(=O)[C@](C)(OC(=O)c1c(C)cc(O)c(O)c1OC)[C@H](O)C2", "note": "[COMAZAPHILONE B]", "values": [{"measurement": "MIC", "setting": "Staphylococcus aureus", "value": 128, "unit": "µg/mL"}, {"measurement": "MIC", "setting": "Pseudomonas aeruginosa", "value": "> 256", "unit": "µg/mL"}, {"measurement": "MIC", "setting": "Pseudomonas fluorescens", "value": 128, "unit": "µg/mL"}, {"measurement": "MIC", "setting": "Bacillus subtilis", "value": 64, "unit": "µg/mL"}, {"measurement": "MIC", "setting": "Candida albicans", "value": "> 256", "unit": "µg/mL"}, {"measurement": "Activity", "setting": "DU-145", "value": "inactive"}, {"measurement": "Activity", "setting": "HepG2", "value": "inactive"}, {"measurement": "Activity", "setting": "HeLa", "value": "inactive"}, {"measurement": "Activity", "setting": "MCF7", "value": "inactive"}, {"measurement": "Activity", "setting": "NCI-H460", "value": "inactive"}, {"measurement": "Activity", "setting": "SMMC-7721", "value": "inactive"}]}]}
